Sampled rows, rich in hits. Any-hit rate of the full collection: about 2.5%.
MC4R barr agon: agonists of human melanocortin 4 receptor (MC4R) beta-arrestin; activation, % at 8.9 µM; hit rate 0.98% among 360,000; AID 540308; P32245; U2OS MC4R beta-arrestin complementation, luminescence; percent of melanotan II response, DMSO zero;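 active = activation above a per-plate cutoff, the mean activation of sample wells on that plate plus 3 SD, cut at about 8% in these data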
PG9 Ab binder: binds the HIV-1 gp120 antibody PG9. inhibition, % at 6.7 µM. TR-FRET gp120-PG9 antibody binding. AID 624416. hit rate 0.43% among 360,000; in the data active = inhibition above about 8.5%
NTR1 ag: agonists of human neurotensin receptor NTR1. NTR1-U2OS beta-arrestin-GFP spot imaging, agonist mode. activation, % at 20 µM. hit rate 0.17% among 330,000. AID 493036;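 active = activation at or above 40% of the spot to cytoplasm intensity ratio, with at least 20 cells analyzed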;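 also: 0% = DMSO without peptide and 100% = 100 nM NTR1 peptide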
Target sequence (P30989 whole entry, looked up): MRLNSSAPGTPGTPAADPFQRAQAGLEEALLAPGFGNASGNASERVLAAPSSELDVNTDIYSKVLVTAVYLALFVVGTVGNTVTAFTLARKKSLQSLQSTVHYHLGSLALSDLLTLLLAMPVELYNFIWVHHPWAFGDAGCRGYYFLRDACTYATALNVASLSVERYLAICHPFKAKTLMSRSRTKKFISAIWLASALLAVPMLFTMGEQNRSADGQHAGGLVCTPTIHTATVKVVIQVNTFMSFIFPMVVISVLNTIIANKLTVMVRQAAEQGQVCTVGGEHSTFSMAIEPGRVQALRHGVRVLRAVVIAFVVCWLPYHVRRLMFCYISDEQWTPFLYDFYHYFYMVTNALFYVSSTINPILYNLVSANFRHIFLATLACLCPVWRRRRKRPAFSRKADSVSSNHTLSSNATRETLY
MC4R antagonist: human MC4R antagonism in cAMP assay. MC4R-expressing cells, MTII-stimulated cAMP, LANCE TR-FRET. AID 540295. P32245. hit rate 0.48% among 360,000. inhibition, % at 6.5 µM;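 active = inhibition above its plate's cutoff, the mean of tested wells on that plate plus 3 SD, cut at about 29% in these data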;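 also: 0% = Melanotan II alone and 100% = Melanotan II plus saturating MCL0020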
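Material: human MC4R-expressing U2OS cells. Probe or stimulus: Melanotan II challenge. Dosing: 6.5 µM single dose. Times: 30-min compound, 1-h challenge, 1-h detection, room temperature. Technique: TR-FRET with Eu-cAMP and labeled anti-cAMP, 671 nm. Replication: singlicate.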
Rev-erbA mod: modulators of human Rev-erb alpha DNA binding. P20393. Rev-erbα–FITC-DNA binding, fluorescence polarization, 90 min. activity, % at 10 µM. hit rate 0.79% among 370,000;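 active = activity above about 14%, limit read from the data; passing the limit was not always enough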;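 also: 0% = DMSO wells with 35 nM protein and 100% = DMSO wells with 750 nM protein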
NR1D1 mod conf: Rev-erb alpha (human) modulation, hit confirmation; Rev-erb alpha FITC-DNA binding, fluorescence polarization, 90 min; shares compounds with Rev-erbA mod; activation, % at 25 µM; hit rate 61% among 3,000;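 active = activation at or above a set limit, or at least 3 SD above the negative control mean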;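 also: 0% = 35 nM protein with DMSO and 100% = 750 nM protein high control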
RORg DNA counter: affects RORgamma DNA binding in a Rev-erb alpha counter-screen. shares compounds with Rev-erbA mod. purified RORgamma protein-FITC-DNA binding, fluorescence polarization. IC50, µM. hit rate 8% among 910;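 active = Compounds whose fitted half-maximal concentration for disrupting protein-DNA binding is below 10 micromolar; the record names Rev-erb in its text, so the target is in doubt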
Active calls of the source: *; i = inactive; . = no result shown.

SMILES | MC4R barr agon | PG9 Ab binder | NTR1 ag | MC4R antagonist | Rev-erbA mod | NR1D1 mod conf | others
COc1ccc(S(=O)(=O)N2CCCCC2)cc1NC(=O)c1cncc(Br)c1 | -1 | -5 | -1 | 4 | 41* | 19*
CN(C)c1cccc(/C=C2\CC3(OC(=O)c4ccco4)CCCN2C3)c1 (stereo not drawn) | . | . | . | . | 1 | .
Cc1ccc(C(=O)N2N=C(c3ccc(Br)cc3)CC2c2ccccc2O)cc1 (stereo not drawn) | 3 | -2 | 15 | 13 | 3 | .
Cn1c(=O)[nH]c(=O)c2c1nc(NCCCO)n2Cc1ccc(F)cc1 | -2 | 0 | 0 | -5 | 1 | .
O=C1NC(c2ccc3c(c2)OCO3)c2c(-c3ccccc3)n[nH]c21 (stereo not drawn) | . | 0 | . | . | -5 | .
COc1ccc(C(=O)c2ccc(N3CCN(C(=O)c4ccc(F)cc4)CC3)c(F)c2)cc1Br | 2 | 1 | 3 | 1 | 28* | 24*
CCc1ccc(-c2cc(C)no2)cc1S(=O)(=O)N1CCN(c2ccc(C(C)=O)cc2)CC1 | -2 | 1 | 3 | 1 | 27* | 18*
CCN(CC)c1ccc(C(=O)OCc2cc(=O)oc3cc(O)ccc23)cc1 | 8 | 3 | 20 | 0 | 33* | 17*
O=C(CNSc1ccc([N+](=O)[O-])cc1[N+](=O)[O-])OCc1ccccc1 | . | 0 | . | . | 10 | .
CCc1cc2c(C)ccc(C)c2nc1SCC(=O)Nc1cc(C)on1 | -1 | 3 | 0 | 4 | 24* | 8
Cc1ccc(N(Cc2cc3ccc(C)cc3[nH]c2=O)S(=O)(=O)c2ccccc2)c(C)c1 | -1 | -1 | 4 | -2 | 15* | 9
CC(C)N1CCCCC(NC(=O)c2cccc(F)c2)C1=O (stereo not drawn) | . | . | . | . | 1 | .
CCC(C)Sc1ccc(-c2nc3ccc(Cl)cn3c2NCc2ccccc2)cc1 (stereo not drawn) | 2 | 1 | 0 | 7 | 26* | 15
Cc1ccc(C(=O)NC(=S)Nc2ccc(-c3cc4ccccc4oc3=O)cc2)c(C)c1 | -1 | 0 | 6 | 0 | 68* | 18*
CCOC(=O)NC[C@@]1(C(=O)OC)CC(=O)N(C)[C@@H]1c1ccccc1 | . | . | . | . | 1 | .
Cn1c(C(=O)NC2CCCCCC2)cc2c(=O)n(C)c3ccccc3c21 | 0 | 0 | 14 | 2 | 48* | 26*
Cc1nc2sc(C(c3ccc(C(C)C)cc3)N3CCN(CCO)CC3)c(O)n2n1 (stereo not drawn) | -1 | 2 | 0 | 0 | 0 | .
CCN(CC)c1ccc(N=Nc2ncn[nH]2)cc1 | -1 | -9 | 0 | -15 | 26* | 26*
O=C(Cn1c2ccccc2c(=O)c2ccccc21)Nc1cccc(F)c1 | 1 | 1 | 1 | 27 | 28* | 16
COC(=O)[C@]12C[C@H](CC(=O)NCc3cccs3)C(=O)N(Cc3cccc4ccccc34)C1=C[C@H](C1CCCC1)O[C@@H]2C | . | . | . | . | 1 | .
CCOC(=O)c1cc(-c2ccc3c(c2)OCO3)nc2onc(C)c12 | 0 | 1 | 2 | 1 | 33* | 9
CCC(=O)c1cn(CC(=O)O)c2ccccc12 | 2 | -2 | 2 | 1 | -5 | .
CCOC(=O)c1c(C)[nH]c(=S)c(C#N)c1-c1ccc(OC)cc1 | -4 | 0 | 1 | 2 | -5 | .
CCOc1ccc(CCNC(=O)c2cc(-c3ccccc3)c(N3CCOCC3)s2)cc1 | 0 | 2 | 0 | 18 | 91* | 80* | RORg DNA counter=>40
CCOC(=O)c1c(C)[nH]c(C(=O)OCc2ccc(C)cc2)c1C | 0 | 1 | 2 | 16 | -4 | .
SMILES | MC4R barr agon | PG9 Ab binder | NTR1 ag | MC4R antagonist | Rev-erbA mod | NR1D1 mod conf | others
C[C@H]1[C@@H](N)CC[C@@]23CCCN2C(=O)CCC[C@@H]13 | . | . | . | . | 5 | .
Cc1cc2ccccc2nc1SCC(=O)N1c2ccccc2CC1C (stereo not drawn) | -2 | 1 | 4 | 2 | 147* | -2
COc1ccc(CN2CCCC(CO)(Cc3ccc(F)cc3)C2)cc1C (stereo not drawn) | 0 | -2 | 0 | -7 | 13* | 3
COc1ccc(C(=O)Nc2sc3c(c2C(=O)NCc2ccco2)CCCC3)cc1OC | -2 | 1 | 14 | 9 | 26* | 13
O=C(CN1C(=O)NC(Cc2ccccc2)C1=O)Nc1ccc(OC(F)(F)F)cc1 (stereo not drawn) | 1 | 0 | 0 | 2 | 14* | -7
CCC(=O)c1ccc(OCC(=O)Nc2ccccc2C(=O)NC2CC2)cc1 | 0 | -2 | 2 | 6 | 22* | 96* | RORg DNA counter=i
COc1cc(/C=C(\C#N)C(=O)Nc2cc(C(F)(F)F)ccc2Cl)ccc1OCC(=O)Nc1cccc(C(F)(F)F)c1 | 0 | -1 | 6 | 5 | 34* | 19*
COc1ccc(Cn2c(=S)[nH]c3cc(OC)c(OC)cc3c2=O)cc1 | 1 | -1 | 0 | 6 | 7 | .
COc1ccccc1CCn1cnc(-c2cccc(F)c2)c1C(C)C | . | 0 | . | . | -6 | .
COc1ccc(N=C2c3ccccc3-c3ccc([N+](=O)[O-])cc32)cc1 | 0 | -1 | . | -4 | -2 | .
Cc1ccc(C)c(S(=O)(=O)/N=C2\C=C(NS(=O)(=O)c3ccccc3)C(=O)c3ccccc32)c1 | -1 | 0 | 2 | -5 | -5 | .
COc1cc(-c2ccc3oc(-c4ccsc4)cc(=O)c3c2)cc(OC)c1OC | 1 | -1 | 7 | 22 | -2 | .
Cc1ccc2[nH]c(C)c(/C=C/c3cc[n+](C)cc3)c2c1 | -1 | -26 | -4 | -43 | 235* | 182* | RORg DNA counter=>40
CCOC(=O)C1CCN(S(=O)(=O)c2ccc(-c3ccc(=O)[nH]n3)o2)CC1 | -3 | -1 | 1 | 3 | 6 | .
COc1ccc2cc(/C=N/NC(=O)CN(c3ccccc3C)S(=O)(=O)c3ccccc3)c(Cl)nc2c1 | -2 | 3 | 1 | 11 | 29* | 8
COc1ccc(-c2nnc3ccc(SCC(=O)Nc4nc5ccc(C)cc5s4)nn23)cc1OC | 1 | -1 | -1 | 1 | 25* | 26*
CCN1/C(=C/C=C/c2oc3ccc(-c4ccccc4)cc3[n+]2CC)Oc2ccc(-c3ccccc3)cc21 | 8 | 0 | -4 | 11 | 139* | 135* | RORg DNA counter=i
Cc1cccc(N(Cc2cc3ccccc3[nH]c2=O)S(=O)(=O)c2ccccc2)c1 | 2 | -1 | 5 | -2 | -1 | .
Cc1cc(=O)oc2cc(OCC(=O)N3CCc4ccccc4C3)ccc12 | -2 | 0 | 0 | 10 | 1 | .
COC(=O)c1ccc(S(=O)(=O)N2CCC(NC(=O)Cc3ccccc3)CC2)cc1 | . | . | . | . | 1 | .
Cn1cc(/C=C/c2cc[n+](C)cc2)c2cc(Cl)ccc21 | -2 | -8 | . | -15 | 165* | 140* | RORg DNA counter=>40
COc1cccc(C2C(C(=O)c3cccs3)=C(O)C(=O)N2c2cc(C)on2)c1 (stereo not drawn) | 1 | 5 | 0 | 21 | 1 | .

Screening results (PubChem BioAssay)
